Shown are actives, neighbours in structure and some others; about 12% of the full set was active somewhere.
ROMK mod: modulates human ROMK potassium channel activity. P48048. Tet-inducible ROMK, thallium flux fluorescence; actives lie on both sides. B-score at 10 µM. 2% of 130,000 active;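 active = signal ratio slope over the read window, or its plate-corrected B-score, at least 3 SD from the plate mean, either direction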;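 note: B-score of the F/F0 ratio slope over 7 to 12 s after thallium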
WT yeast gro inh: growth inhibition of WT yeast, mitochondrial fusion screen; inhibition, % at 10 µM; 2.1% of 190,000 active; mitochondrial fusion phenotypic screen, WT strain; in the data active = inhibition above about 58%; tested in S. cerevisiae
Cl transport mod: KCC2 (human) Cl- transport modulation; B-score of Tl+ flux slope (higher = more flux/activation; lower = inhibition) at 10 µM; 2.2% of 190,000 active; KCC2 cells, thallium flux FluoZin-2 fluorescence;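 active = thallium flux slope and its plate-corrected score both differing from the plate sample mean at a set confidence after two filtering rounds, in either direction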;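 note: slope of fluorescence scaled to starting intensity during 10 to 20 s after thallium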
Target sequence (Q9H2X9 whole entry, looked up): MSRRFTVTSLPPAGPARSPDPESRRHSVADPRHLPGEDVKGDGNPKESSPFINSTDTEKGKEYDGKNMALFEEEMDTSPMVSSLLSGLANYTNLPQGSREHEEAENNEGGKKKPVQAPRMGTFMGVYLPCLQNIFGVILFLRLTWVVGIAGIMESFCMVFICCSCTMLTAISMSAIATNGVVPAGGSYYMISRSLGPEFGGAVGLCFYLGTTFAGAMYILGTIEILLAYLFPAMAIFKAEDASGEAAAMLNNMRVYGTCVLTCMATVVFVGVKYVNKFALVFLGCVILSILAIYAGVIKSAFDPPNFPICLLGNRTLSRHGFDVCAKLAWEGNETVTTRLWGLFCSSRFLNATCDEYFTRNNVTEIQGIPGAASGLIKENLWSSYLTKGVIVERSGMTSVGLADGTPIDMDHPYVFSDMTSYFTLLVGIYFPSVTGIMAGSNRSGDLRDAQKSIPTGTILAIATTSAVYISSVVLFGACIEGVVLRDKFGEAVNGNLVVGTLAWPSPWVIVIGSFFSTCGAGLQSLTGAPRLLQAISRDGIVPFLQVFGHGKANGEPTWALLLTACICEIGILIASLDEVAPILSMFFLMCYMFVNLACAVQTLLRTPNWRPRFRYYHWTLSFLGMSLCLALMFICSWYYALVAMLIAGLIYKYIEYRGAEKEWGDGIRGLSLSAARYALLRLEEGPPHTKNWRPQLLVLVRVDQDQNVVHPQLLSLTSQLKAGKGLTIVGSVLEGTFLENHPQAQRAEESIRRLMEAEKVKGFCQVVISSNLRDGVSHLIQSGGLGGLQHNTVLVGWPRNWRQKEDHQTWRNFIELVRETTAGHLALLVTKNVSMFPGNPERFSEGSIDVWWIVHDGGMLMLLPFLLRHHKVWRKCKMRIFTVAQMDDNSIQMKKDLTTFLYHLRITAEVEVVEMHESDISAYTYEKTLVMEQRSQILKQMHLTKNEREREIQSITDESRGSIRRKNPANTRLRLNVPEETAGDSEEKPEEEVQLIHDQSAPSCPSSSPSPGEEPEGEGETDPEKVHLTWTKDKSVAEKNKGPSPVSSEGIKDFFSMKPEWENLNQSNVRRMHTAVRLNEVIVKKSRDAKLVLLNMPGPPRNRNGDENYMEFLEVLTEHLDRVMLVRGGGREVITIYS
Diaph act CS: counter-screen for diaphorase-based assays: diaphorase activators and chemical reducers; Diaphorase/resazurin coupled assay, resorufin fluorescence, 16 min; active compounds read high; 1 = vehicle wells, 0 = NADH-free wells; activation factor at 20 µM; 0.005% of 190,000 active;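 active = diaphorase activity raised at least twofold by the compound at 20 µM; inactive = activation factor below 2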
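System – purified diaphorase enzyme from Clostridium kluyveri · Input – enzyme 0.07 U/mL final · Also added – final NADH 0.114 mM, resazurin 0.1 mM · Measured by – fluorescence of resorufin, 544 nm excitation, 590 nm emission · Timing – 16 min enzyme reaction, ambient temperature · Measure – resorufin increase flagging diaphorase activators or reducers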
L major viab: inhibitors of Leishmania major promastigote growth; Leishmania major promastigotes, resazurin fluorescence viability; inhibition, % at 10 µM; 9% of 200,000 active; in the data active = inhibition above about 50%;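 note: promastigotes grown with compound for 44 hours at 28 °C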
Diaph inh CS: counter-screen for diaphorase-based assays: diaphorase inhibitors and chemical oxidizers; diaphorase resazurin-to-resorufin fluorescence, NADH, 16 min; bacterial (C. kluyveri) enzyme, not human; inhibition, % at 20 µM; 0.69% of 190,000 active; AID 1217;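 active = primary screen inhibition at 20 µM above a set limit, cut at about 50% in these data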;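 note: plate controls were DMSO with full reaction for no effect and wells lacking NADH for full effect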
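System: Bacterial diaphorase enzyme (C. kluyveri) | Incubation: 16-min room-temperature incubation before reading | Benchmarks: No-NADH positive control and DMSO neutral control | Measured by: Resorufin fluorescence 544/590 nm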
ROMK hit retest: confirmation of human ROMK potassium channel modulators; AID 1917; shares compounds with ROMK mod; ROMK thallium flux, fluorescence ratio; active compounds read low; normalized thallium flux (F/F0 slope) at 10 µM; 54% of 3,000 active;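 active = Flux at 10 µM at least 3 SD below or above vehicle control mean in one or both replicates; inconclusive = no clear call, values can overlap the other calls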
Numbers without * were called inactive; ? = inconclusive; / = not tested or not shown.

SMILES	ROMK mod	WT yeast gro inh	Cl transport mod	Diaph act CS	L major viab	Diaph inh CS	ROMK hit retest
COc1ccc(NC(=O)/C(Cl)=C(/Cl)S(=O)Cc2ccccc2)cn1 (stereo not given)	-3.5*	76	/	0.9	100*	14	0.047*
COc1ccc(C(C[N+](=O)[O-])c2c(-c3ccccc3)cc3ccccn23)cc1OC (stereo not given)	-3.7*	39	-0.49	0.8	100*	17	0.064*
CCOC(=O)C1=C(Cn2cnc3ccccc32)NC(=O)NC1c1cc(C)ccc1C (stereo not given)	/	16	-1.1	0.9	17	15	/
Cc1cc(C(=O)Nc2nnc(C3CCCCC3)s2)no1	/	6	/	0.8	-5	16	/
COCCNC(=O)/C(C#N)=C/c1cccc(NC(=O)c2ccccc2Cl)c1	/	-10	-0.24	0.9	30	9	0.047*
CN(C)CCCN1c2ccccc2Sc2ccccc21	/	13	-0.8	0.9	17	6	/
COc1cccc(-c2cc(C(=O)Nc3cnn(Cc4ccc(F)cc4)c3)no2)c1	/	-20	0.1	0.9	0	6	/
CN(C)c1ccc(NC(=O)CSc2nc3ccccc3c(=O)n2C2CCCCC2)cc1	/	9	3.4	0.7	37	30	/
CCC(C)(C)n1nnnc1C(c1cc2cc(C)cc(C)c2[nH]c1=O)N1CCN(C(=O)c2ccco2)CC1 (stereo not given)	/	8	-0.4	0.9	-2	11	/
Cc1ccc(-n2cc(CN3CCNC(=O)CC3)c(-c3cccc(C)c3)n2)cc1	-0.17	-3	-0.14	0.9	15	12	/
CCn1c(O)c(N=NC(=O)CNc2ccc(C)cc2)c2ccccc21	-0.85	14	1.6	0.8	2	18	/
C=CCNC(=O)/C(C#N)=C/c1ccc(SC)cc1	-4.5*	-13	0.36	1	17	-3	0.053*
COc1ccc(C2(CNC(=O)/C=C\c3ccco3)CCCC2)cc1OC	/	-12	/	0.8	4	25	/
CCCCCc1ccc(OCCOCCn2c[n+](C)c3ccccc32)c(CCCCC)c1	/	96*	0.037	2*	101*	-95	0.046*
Cc1ccc(SCc2ccc(C(=O)NCc3ccncc3)cc2)cc1	-0.25	22	/	0.9	4	6	/
Cc1nc2ccccc2n1CC(=O)N1CC(=O)Nc2ccccc21	/	24	0.27	1	-5	4	/
CNC(=O)CSc1cnc2ccccc2n1	0.96	7	0.18	1	-5	2	/
CCn1cc(C(=O)O)c(=O)c2cnc(N3CCN(C(=S)Nc4ccccc4Cl)CC3)nc21	/	/	-1.5	/	/	/	/
Cc1cc(C)nc(SCc2ccc(C(=O)N/N=C/c3ccccn3)cc2)n1	-13*	13	-1.1	0.9	91*	8	0.085
CC(=O)c1c(C)nn(C(C)CC(=O)O)c1C (stereo not given)	/	6	-0.13	0.9	-1	6	0.076
CCC1Oc2ccc(C)cc2N(CC(=O)N(Cc2ccc3c(c2)OCO3)CC2CCCO2)C1=O (stereo not given)	-1.7	4	-1	0.7	34	26	/
Cc1ccc(CNC(=O)Cc2ccc(-n3c(=O)[nH]c4ccsc4c3=O)cc2)cc1	2.1	16	-0.2	0.9	-9	6	0.095
CCN1CCN(CCCNC(=O)c2ccc(/C=C3/Sc4ccccc4N(Cc4ccccc4F)C3=O)cc2)CC1	-3.3*	82	-0.42	1.6	98*	-62	0.077
O=C(N/N=C/c1ccccn1)c1cc(-c2ccccc2Cl)n[nH]1	0.91	-4	-0.24	0.9	47	6	/
O=c1c2cnn(-c3ccc(F)cc3)c2ncn1Cc1ccccn1	/	-3	-0.064	1	-6	2	/
SMILES	ROMK mod	WT yeast gro inh	Cl transport mod	Diaph act CS	L major viab	Diaph inh CS	ROMK hit retest
Cc1ccc(NC(=S)N/N=C2\CC(C)(C)Oc3ccc(O)cc32)cc1	/	7	0.92	0.9	-9	14	/
CCn1cc(S(=O)(=O)N2CCN(Cc3ccc(F)cc3)CC2)cn1	-23*	3	-1	0.9	6	7	0.083
Cc1c(N2C(=O)/C(=C\C3CC=CCC3)SC2=S)c(=O)n(-c2ccccc2)n1C (stereo not given)	-6.6*	6	-0.46	0.8	10	19	0.038*
Cc1nc2cc(NCc3nc4ccccc4n3Cc3ccccc3)ccc2n1C	-5.2*	9	/	1	27	3	0.061*
CCOC(=O)Cn1c(=O)oc2cc(S(=O)(=O)Nc3cc(Cl)ccc3OC)ccc21	/	2	/	0.7	-4	27	/
COc1cccc(/C=N/n2c(N)nc3ccccc32)c1OC	6.6*	20	0.031	1	59*	0	0.11*
COC(=O)[C@@]1(Cc2ccc(F)cc2)[C@H]2c3cc(C(=O)N(C)C)n(Cc4ccc(OC)c(OC)c4)c3C[C@H]2CN1C(=O)c1ccccc1	-3.5*	5	-0.59	0.7	32	28	0.057*
Cn1c(/C=C/c2cccc([N+](=O)[O-])c2)nc2ccccc2c1=O	-0.6	-7	/	/	-2	/	/
CCOC(=O)C1(CCOc2ccccc2)CCN(Cc2cccn2-c2ncccn2)CC1	-3.7*	9	/	0.9	41	13	?
CCCn1c(NC(=O)c2ccc(C)cc2)nc2ccccc21	0.34	2	/	1	17	5	/
COc1ccc2occ(C(=O)c3coc4ccc(O)c(CN(C)C)c34)c2c1	/	10	-3	0.9	75*	10	0.061*
Cc1cccc(-n2c(C)cc(C=C3C(=O)c4ccccc4C3=O)c2C)c1	/	10	-0.55	0.7	-1	34	0.036*
N#Cc1cccc(C(c2nnnn2C2CCCC2)N2CCCCCC2)c1 (stereo not given)	/	-7	0.15	1	18	3	/
Cc1cc(C)cc(N(CC(=O)NCc2cccnc2)S(C)(=O)=O)c1	/	1	0.47	0.9	-2	11	/
Cc1cccc(C(=O)O/N=C(\N)Cc2ccc([N+](=O)[O-])cc2)c1	-1.4	-4	-1.6	0.9	33	13	/
N#C/C(=C\c1ccncc1)c1nc2c(s1)CCCC2	-2*	8	1.3	1	58*	0	0.063*
COc1ccc(CCC(C)Nc2cccc(F)c2)cc1 (stereo not given)	/	-5	1.2	0.9	50	15	/
CCn1c(SCc2ccc(F)cc2)nnc1-c1nn(-c2ccccc2)ccc1=O	/	-16	-0.35	1.1	0	-8	/
CCOc1cccc(NC(=O)/C(C#N)=C/c2cccnc2)c1	/	/	2.5	/	/	/	0.035*
CCOC(=O)N1CCC(NS(=O)(=O)c2ccc3c(c2)OCC(=O)N3)CC1	/	2	0.43	0.8	-7	16	/
NCCCNc1ccc([N+](=O)[O-])cc1C(F)(F)F	-8.3*	-2	-0.17	1	-3	1	0.066*
O=C(NCC(O)CO)c1ccc2[nH]c3ccccc3c2c1 (stereo not given)	/	-10	-0.063	0.9	6	9	0.077
N#CC(C#N)=C1C=CC=CN1/C(=C\c1ccccc1Cl)C(=O)c1ccccc1	-5.6*	67*	-2.3	0.8	-2	19	0.041*
